Data published in ChEMBL document CHEMBL2407011, “Novel 2-(2,4-dioxo-1,3-thiazolidin-5-yl)acetamides as antioxidant and/or anti-inflammatory compounds” (Eur J Med Chem, 2013).
Converted amounts (≈) assume the structure as drawn.

Experiments:
[1] = test system: THP-1; experiment: Antiinflammatory activity in human THP1 cells assessed as inhibition of PMA-induced MCP-1 secretion preincubated for 1 hr prior PMA-challenge measured after 48 hrs by ELISA; type: functional, cell-based
Procedure, shortened: (§1)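 THP1 cells at 2 x 10^5 cells/mL were pretreated 1 h with 5, 10 and 20 µM compound, then stimulated with 10 ng/mL PMA for 48 h. Supernatant IL-1β or MCP-1 was measured by ELISA at 450 nm (corrected at 570 nm) and quantified from a standard curve. Percent inhibition was taken versus control and IC50 derived, reported as mean ± SD of three independent experiments.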

[2] = test system: THP-1; experiment: Antiinflammatory activity in human THP1 cells assessed as inhibition of PMA-induced IL-1beta secretion preincubated for 1 hr prior PMA-challenge measured after 48 hrs by ELISA; type: functional, cell-based; procedure, shortened: as §1
[3] = Antioxidant activity assessed as inhibition of lipid peroxidation activity after 15 mins by MDA assay; type: functional
Procedure, shortened: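 Egg yolk diluted 1:1 in PBS (0.1 M, pH 7.45) served as substrate. Compound (50–300 µg/mL) was added with FeSO4 (25 mM stock) and incubated 15 min at 37 °C. Reaction stopped with 20% TCA plus 0.8% thiobarbituric acid, then heated 15 min at 100 °C. MDA adduct read at 532 nm; % inhibition versus control, EC50 from triplicates.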

[4] = Hemolysis of human erythrocytes after 30 mins by spectrophotometry; type: ADME, cell-based, Erythrocyte
Procedure, shortened: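 Citrated human blood centrifuged (3,000 g, 10 min), erythrocytes washed in PBS pH 7.4 and made up as a 1.25% suspension. Suspension incubated with H2O2 (2.5 mM) and compound (50–300 µg/mL) 30 min at 37 °C, stopped on ice, centrifuged, read at 540 nm. Inhibition = (AH2O2 − Asample)/(AH2O2 − Anormal) × 100.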

[5] = Antioxidant activity assessed as DPPH scavenging activity after 30 mins by UV-visible spectrophotometry; type: functional
Procedure, shortened: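 Methanolic compound solutions (5–180 µg/mL) mixed 1:1 by volume with 0.002% DPPH in methanol, shaken and kept in the dark 30 min. Absorbance read at 517 nm; % scavenging = (Acontrol − Asample)/Acontrol × 100. EC50 is the concentration scavenging 50% of radicals; mean of three experiments.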

[6] = Antioxidant activity assessed as superoxide radical scavenging activity after 5 mins by spectrophotometry; type: functional
Procedure, shortened: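 Superoxide generated by PMS/NADH reducing NBT, in 16 mM Tris-HCl pH 8.0 with […], 50 µM NBT, 10 µM PMS and compound (5–180 µg/mL). After 5 min at room temperature, formazan read at 560 nm; % scavenging versus control, EC50 from triplicates.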

[7] = test system: THP-1; experiment: Antiinflammatory activity against PMA-stimulated human THP1 cells assessed as IL-1beta levels after 48 hrs by ELISA (reference value: 172 +/- 0.71 pg/ml); type: functional
[8] = test system: THP-1; experiment: Antiinflammatory activity against PMA-stimulated human THP1 cells assessed as MCP-1 levels after 48 hrs by ELISA (reference value: 3521.63 +/- 79.78 pg/ml); type: functional
[9] = Homo sapiens, Erythrocyte, 0.5 h, read-out: EC50

SMILES | IC50 [1] [µM] | IC50 [2] [µM] | EC50 [3] | EC50 [5] | EC50 [6] | EC50 [4, 9] [µg/mL] | EC50 ([4]; erythrocyte) | Activity [7] [pg/mL] | Activity [8] [pg/mL]
O=C(CC1SC(=O)NC1=O)Nc1nc(-c2ccc(Cl)cc2)cs1 (stereo not given) | > 50 | 16.3 |  | Not Active |  |  |  |  | 
O=C(CC1SC(=O)NC1=O)Nc1nc(-c2ccccc2F)cs1 (stereo not given) | 16.7 | > 50 | Not Active | 82.5 µg/mL (≈ 235 µM) | Not Active |  | Not Active |  | 
O=C(CC1SC(=O)NC1=O)Nc1nc(-c2ccccc2)cs1 (stereo not given) | 30.4 | 9.6 |  | Not Active |  |  |  |  | 
Cc1ccccc1-c1csc(NC(=O)CC2SC(=O)NC2=O)n1 (stereo not given) | 18.8 | 7.66 |  | Not Active |  |  |  |  | 
O=C(CC1SC(=O)NC1=O)Nc1nc2ccccc2s1 (stereo not given) | 20.8 | > 50 | 149.7 µg/mL (≈ 487 µM) | 52.18 µg/mL (≈ 170 µM) | 101.18 µg/mL (≈ 329 µM) | 107 (≈ 349 µM) |  |  | 
CCc1ccc(CCOc2ccc(CC3SC(=O)NC3=O)cc2)nc1 (stereo not given) [PIOGLITAZONE] | 18.8 | > 50 |  |  |  |  |  | 165 | 2588.33
O=C(CC1SC(=O)NC1=O)Nc1nc(-c2ccc(I)cc2)cs1 (stereo not given) | 31.7 | > 50 |  | Not Active |  |  | Not Active |  | 
O=C(CC1SC(=O)NC1=O)Nc1nc(-c2ccccc2Cl)cs1 (stereo not given) | 26.5 | 18.2 |  | Not Active |  |  |  |  | 
CN1C(C(=O)Nc2ccccn2)=C(O)c2ccccc2S1(=O)=O [PIROXICAM] |  | 21.3 |  |  |  |  |  |  | 
O=c1cc(-c2ccc(O)c(O)c2)oc2cc(O)cc(O)c12 [LUTEOLIN] |  |  | 149.7 µg/mL (≈ 523 µM) | 44.18 µg/mL (≈ 154 µM) | 31.01 µg/mL (≈ 108 µM) | 107 (≈ 375 µM) |  |  | 
O=C(CC1SC(=O)NC1=O)Nc1nc(-c2cccc(Cl)c2)cs1 (stereo not given) | 34.2 | 23.4 |  | Not Active |  |  |  |  | 

Continued, in another order:

IC50 [1] [µM] | IC50 [2] [µM] | EC50 [3] | EC50 [5] | EC50 [6] | SMILES | EC50 [4, 9] [µg/mL] | EC50 ([4]; erythrocyte) | Activity [7] [pg/mL] | Activity [8] [pg/mL]
> 50 | 7.23 | 131.79 µg/mL (≈ 363 µM) | 58.68 µg/mL (≈ 161 µM) | 79.94 µg/mL (≈ 220 µM) | COc1ccccc1-c1csc(NC(=O)CC2SC(=O)NC2=O)n1 (stereo not given) | 96.6 (≈ 266 µM) |  |  | 
17.6 | > 50 | Not Active | 52.69 µg/mL (≈ 150 µM) | Not Active | O=C(CC1SC(=O)NC1=O)Nc1nc(-c2ccc(F)cc2)cs1 (stereo not given) |  | Not Active |  | 
49.1 | 33.1 | Not Active | 49.71 µg/mL (≈ 121 µM) | Not Active | O=C(CC1SC(=O)NC1=O)Nc1nc(-c2ccc(Br)cc2)cs1 (stereo not given) |  | Not Active |  | 
20.3 | 6.83 | Not Active | 39.76 µg/mL (≈ 113 µM) | Not Active | O=C(CC1SC(=O)NC1=O)Nc1nc2ccc([N+](=O)[O-])cc2s1 (stereo not given) |  | Not Active |  | 
18.9 | 11.7 |  | 90.16 µg/mL (≈ 260 µM) | Not Active | Cc1cccc(-c2csc(NC(=O)CC3SC(=O)NC3=O)n2)c1 (stereo not given) |  | Not Active |  | 
 |  | 139.97 µg/mL (≈ 795 µM) | 40.28 µg/mL (≈ 229 µM) | 21.01 µg/mL (≈ 119 µM) | O=C1O[C@H]([C@@H](O)CO)C(O)=C1O [ASCORBIC ACID] | 96.6 (≈ 549 µM) |  |  | 
63.1 | > 50 | Not Active | 62.9 µg/mL (≈ 179 µM) | Not Active | CCOc1ccc2nc(NC(=O)CC3SC(=O)NC3=O)sc2c1 (stereo not given) |  | Not Active |  | 
39.6 | 7.03 | Not Active | 51.82 µg/mL (≈ 154 µM) | Not Active | COc1ccc2nc(NC(=O)CC3SC(=O)NC3=O)sc2c1 (stereo not given) |  | Not Active |  | 
